In ChEMBL document CHEMBL1122798, “Trypanocidal 1,3-arylene diketone bis(guanylhydrazone)s. Structure-activity relationships among substituted and heterocyclic analogues” (1984):

Experiments:
Type in all cases: functional
Mus musculus [1] = experiment: Compound was tested for Trypanocidal Activity in mice at 15 mg/kg; 9/10
Mus musculus [2] = experiment: Compound was tested for Trypanocidal Activity in mice at 4 mg/kg; 11/20
Mus musculus [3] = experiment: Compound was tested for Trypanocidal Activity in mice at 60 mg/kg; 0/5
Mus musculus [4] = experiment: Compound was tested for Trypanocidal Activity in mice at 1.5 mg/kg; 0/15
Mus musculus [5] = experiment: Compound was tested for Trypanocidal Activity in mice at 10 mg/kg; 10/10
Mus musculus [6] = experiment: Compound was tested for Trypanocidal Activity in mice at 6 mg/kg; 14/20
Mus musculus [7] = experiment: Compound was tested for Trypanocidal Activity in mice at 2.5 mg/kg; 3/20
Mus musculus [8] = experiment: Compound was tested for Trypanocidal Activity in mice at 40 mg/kg; 10/10
Mus musculus [9] = experiment: Compound was tested for Trypanocidal Activity in mice at 25 mg/kg; 8/10
Mus musculus [10] = species on record: Mus musculus; experiment: Effective dose against Trypanosoma brucei infection in mice
Procedure, shortened: (§1)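 Female Swiss-Webster mice (20–25 g) were infected ip with 5×10^4 T. brucei EATRO 110 organisms in fresh mouse blood diluted with minimum essential medium. Groups of 5 or 10 received a single ip dose in normal saline (solution or milled suspension, 20 μL/g) 6 h post-infection. Deaths within 72 h were scored as toxic. Survivors aparasitemic at 28 days (tail-blood wet films, phase contrast) counted as cures. ED50 was computed by Bliss/Litchfield–Wilcoxon, excluding toxic dosages.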

Mus musculus [11] = experiment: Compound was tested for Trypanocidal Activity in mice at 100 mg/kg; 0/5
Mus musculus [12] = experiment: Compound was tested for Trypanocidal Activity in mice at 40 mg/kg; 0/10
Mus musculus [13] = experiment: Compound was tested for Trypanocidal Activity in mice at 60 mg/kg; 2/5
Mus musculus [14] = experiment: Compound was tested for Trypanocidal Activity in mice at 4 mg/kg; 10/20
Mus musculus [15] = experiment: Compound was tested for Trypanocidal Activity in mice at 10 mg/kg; 20/20
Mus musculus [16] = experiment: Compound was tested for Trypanocidal Activity in mice at 2.5 mg/kg; 1/10
Mus musculus [17] = experiment: Compound was tested for Trypanocidal Activity in mice at 25 mg/kg; 18/20
Mus musculus [18] = experiment: Compound was tested for Trypanocidal Activity in mice at 1.5 mg/kg; 0/10
Mus musculus [19] = experiment: Compound was tested for Trypanocidal Activity in mice at 6 mg/kg; 17/20
Mus musculus [20] = experiment: Compound was tested for Trypanocidal Activity in mice at 60 mg/kg; 3/5
Mus musculus [21] = experiment: Compound was tested for Trypanocidal Activity in mice at 15 mg/kg; 19/20
Mus musculus [22] = experiment: Compound was tested for Trypanocidal Activity in mice at 1.5 mg/kg; 0/20
Mus musculus [23] = experiment: Compound was tested for Trypanocidal Activity in mice at 6 mg/kg; 14/30
Mus musculus [24] = experiment: Compound was tested for Trypanocidal Activity in mice at 4 mg/kg; 10/30
Mus musculus [25] = experiment: Compound was tested for Trypanocidal Activity in mice at 25 mg/kg; 10/10
Mus musculus [26] = experiment: Compound was tested for Trypanocidal Activity in mice at 60 mg/kg; toxic deaths; 1/10
Mus musculus [27] = experiment: Tested for Trypanocidal Activity in mice at 10 mg/kg; 17/20; procedure, shortened: as §1
Mus musculus [28] = experiment: Compound was tested for Trypanocidal Activity in mice at 2.5 mg/kg; 5/30
Mus musculus [29] = experiment: Compound was tested for Trypanocidal Activity in mice at 15 mg/kg; 10/10
Mus musculus [30] = experiment: Compound was tested for Trypanocidal Activity in mice at 25 mg/kg; 0/5
Mus musculus [31] = experiment: Compound was tested for Trypanocidal Activity in mice at 40 mg/kg; 0/5
Mus musculus [32] = experiment: Compound was tested for Trypanocidal Activity in mice at 15 mg/kg; 0/5
Mus musculus [33] = experiment: Compound was tested for Trypanocidal Activity in mice at 15 mg/kg; 11/20
Mus musculus [34] = experiment: Compound was tested for Trypanocidal Activity in mice at 40 mg/kg; 1/5
Mus musculus [35] = experiment: Compound was tested for Trypanocidal Activity in mice at 25 mg/kg; 4/5
Mus musculus [36] = experiment: Compound was tested for Trypanocidal Activity in mice at 10 mg/kg; 1/20
Mus musculus [37] = experiment: Compound was tested for Trypanocidal Activity in mice at 6 mg/kg; 0/10
Mus musculus [38] = experiment: Compound was tested for Trypanocidal Activity in mice at 10 mg/kg; 22/30
Mus musculus [39] = experiment: Compound was tested for Trypanocidal Activity in mice at 40 mg/kg; 9/10
Mus musculus [40] = experiment: Compound was tested for Trypanocidal Activity in mice at 6 mg/kg; 32/45
Mus musculus [41] = experiment: Compound was tested for Trypanocidal Activity in mice at 2.5 mg/kg; 6/25
Mus musculus [42] = experiment: Compound was tested for Trypanocidal Activity in mice at 100 mg/kg; 1/5
Mus musculus [43] = experiment: Compound was tested for Trypanocidal Activity in mice at 60 mg/kg; 7/10; procedure, shortened: as §1
Mus musculus [44] = experiment: Compound was tested for Trypanocidal Activity in mice at 4 mg/kg; 24/45
Mus musculus [45] = experiment: Compound was tested for Trypanocidal Activity in mice at 0.15 mg/kg; 6/20
Mus musculus [46] = experiment: Compound was tested for Trypanocidal Activity in mice at 15 mg/kg; 3/5
Mus musculus [47] = experiment: Compound was tested for Trypanocidal Activity in mice at 1.0 mg/kg; 9/10
Mus musculus [48] = experiment: Compound was tested for Trypanocidal Activity in mice at 4 mg/kg; 10/10
Mus musculus [49] = experiment: Compound was tested for Trypanocidal Activity in mice at 10 mg/kg; 5/5
Mus musculus [50] = experiment: Compound was tested for Trypanocidal Activity in mice at 6 mg/kg; 10/10
Mus musculus [51] = experiment: Compound was tested for Trypanocidal Activity in mice at 0.1 mg/kg; 1/10
Mus musculus [52] = experiment: Compound was tested for Trypanocidal Activity in mice at 0.4 mg/kg; 24/45
Mus musculus [53] = experiment: Compound was tested for Trypanocidal Activity in mice at 2.5 mg/kg; 9/10
Mus musculus [54] = experiment: Compound was tested for Trypanocidal Activity in mice at 100 mg/kg; 5/5
Mus musculus [55] = experiment: Compound was tested for Trypanocidal Activity in mice at 60 mg/kg; 5/5
Mus musculus [56] = experiment: Compound was tested for Trypanocidal Activity in mice at 1.5 mg/kg; 19/20
Mus musculus [57] = experiment: Compound was tested for Trypanocidal Activity in mice at 0.6 mg/kg; 23/25
Mus musculus [58] = experiment: Compound was tested for Trypanocidal Activity in mice at 25 mg/kg; 3/5
Mus musculus [59] = experiment: Compound was tested for Trypanocidal Activity in mice at 0.06 mg/kg; 0/10
Mus musculus [60] = experiment: Compound was tested for Trypanocidal Activity in mice at 150 mg/kg; 3/5
Mus musculus [61] = experiment: Compound was tested for Trypanocidal Activity in mice at 40 mg/kg; 5/5
Mus musculus [62] = experiment: Compound was tested for Trypanocidal Activity in mice at 0.25 mg/kg; 28/40

C/C(=N\NC(=N)N)c1cc(C)cc(/C(C)=N/NC(=N)N)c1.Cl
Cures/total (Mus musculus [1]): 9
Cures/total (Mus musculus [2]): 11
Cures/total (Mus musculus [3]): 0
Cures/total (Mus musculus [4]): 0
Cures/total (Mus musculus [5]): 10
Cures/total (Mus musculus [6]): 14
Cures/total (Mus musculus [7]): 3
Cures/total (Mus musculus [8]): 10
Cures/total (Mus musculus [9]): 8
ED50 (Mus musculus [10]): 4.1 mg/kg
Cures/total (Mus musculus [11]): 0

C/C(=N\NC(=N)N)c1cc(I)cc(/C(C)=N/NC(=N)N)c1.Cl
Cures/total (Mus musculus [12]): 0
Cures/total (Mus musculus [13]): 2
Cures/total (Mus musculus [11]): 0

C/C(=N\NC(=N)N)c1cccc(/C(C)=N/NC(=N)N)n1.Cl
Cures/total (Mus musculus [14]): 10
Cures/total (Mus musculus [15]): 20
Cures/total (Mus musculus [16]): 1
Cures/total (Mus musculus [17]): 18
Cures/total (Mus musculus [8]): 10
Cures/total (Mus musculus [18]): 0
Cures/total (Mus musculus [19]): 17
ED50 (Mus musculus [10]): 4.1 mg/kg
Cures/total (Mus musculus [11]): 0
Cures/total (Mus musculus [20]): 3
Cures/total (Mus musculus [21]): 19

CCO.COc1cc(/C(C)=N/NC(=N)N)cc(/C(C)=N/NC(=N)N)c1.Cl
Cures/total (Mus musculus [22]): 0
Cures/total (Mus musculus [23]): 14
Cures/total (Mus musculus [24]): 10
Cures/total (Mus musculus [25]): 10
Cures/total (Mus musculus [8]): 10
Cures/total (Mus musculus [26]): 1
ED50 (Mus musculus [10]): 5.4 mg/kg
Cures/total (Mus musculus [11]): 0
Cures/total (Mus musculus [27]): 17
Cures/total (Mus musculus [28]): 5
Mice cured (number) (Mus musculus [29]): 10

C/C(=N\NC(=N)N)c1cccc(/C(C)=N/NC(=N)N)c1N.Cl
Cures/total (Mus musculus [30]): 0
Cures/total (Mus musculus [31]): 0
Cures/total (Mus musculus [32]): 0

C/C(=N\NC(=N)N)c1cncc(/C(C)=N/NC(=N)N)c1.Cl
Cures/total (Mus musculus [33]): 11
Cures/total (Mus musculus [34]): 1
Cures/total (Mus musculus [35]): 4
Cures/total (Mus musculus [36]): 1
Cures/total (Mus musculus [37]): 0

C/C(=N\NC(=N)N)c1cccc(/C(C)=N/NC(=N)N)c1.Cl [BIS(GUANYLHYDRAZONE) ;2M HYDROCHLORIDE]
Cures/total (Mus musculus [38]): 22
Cures/total (Mus musculus [39]): 9
Cures/total (Mus musculus [40]): 32
Cures/total (Mus musculus [25]): 10
Cures/total (Mus musculus [18]): 0
ED50 (Mus musculus [10]): 4.2 mg/kg
Cures/total (Mus musculus [41]): 6
Cures/total (Mus musculus [42]): 1
Cures/total (Mus musculus [43]): 7
Mice cured (number) (Mus musculus [29]): 10
Cures/total (Mus musculus [44]): 24

CC(=O)NCC(=O)O.N=C(N)c1ccc(/N=N/Nc2ccc(C(=N)N)cc2)cc1 [DIMINAZEN ACETURATE]
Cures/total (Mus musculus [45]): 6
Cures/total (Mus musculus [46]): 3
Cures/total (Mus musculus [47]): 9
Cures/total (Mus musculus [48]): 10
Cures/total (Mus musculus [49]): 5
Cures/total (Mus musculus [50]): 10
Cures/total (Mus musculus [51]): 1
Cures/total (Mus musculus [52]): 24
Cures/total (Mus musculus [53]): 9
ED50 (Mus musculus [10]): 0.24 mg/kg
Cures/total (Mus musculus [54]): 5
Cures/total (Mus musculus [55]): 5
Cures/total (Mus musculus [56]): 19
Cures/total (Mus musculus [57]): 23
Cures/total (Mus musculus [58]): 3
Cures/total (Mus musculus [59]): 0
Cures/total (Mus musculus [60]): 3
Cures/total (Mus musculus [61]): 5
Cures/total (Mus musculus [62]): 28
